Drawing on ChEMBL document CHEMBL1123459, “Synthesis and dopaminergic binding of 2-aryldopamine analogues: phenethylamines, 3-benzazepines, and 9-(aminomethyl)fluorenes” (J Med Chem, 1986), this text covers inhibition and Ki for 11 molecules.

For test [1], the target named is D(2) dopamine receptor (Bos taurus) (UniProt P20288). The test is described as follows: Compound was tested for inhibition of [3H]spiroperidol binding against Dopamine receptor D2 at 10e-5 M; IA= Inactive.
Test [2] has as its target T1, D(1A) dopamine receptor (Rattus norvegicus, UniProt P18901). The test is described as follows: Displacement of [3H]fenoldopam from Dopamine receptor D1 of rat striatum membranes. The class given is cell membranes, Membrane. For orientation: Displacement assays read how much labelled ligand stays bound in the presence of the test substance.
For test [3], the target named is D(2) dopamine receptor (Bos taurus) (UniProt P20288). In words: Compound was tested for inhibition of [3H]spiroperidol binding against Dopamine receptor D2 at 10e-5 M.
The target in another test is D(2) dopamine receptor (Bos taurus, UniProt P20288). In words: Compound was tested for inhibition of [3H]spiroperidol binding against Dopamine receptor D2. The essentials: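 Washed bovine anterior pituitary membranes (500 μg protein) incubated 20 min at 37 °C with 0.2–0.3 nM [3H]spiroperidol in Tris-HCl pH 7.4, MgSO4, 2 mM EDTA, 0.1% ascorbate.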
Test [4] concerns the target T1, D(1A) dopamine receptor. In words: Compound was tested for binding affinity against dDopamine receptor D1 using [3H]fenoldopam as a radioligand.

Sequence of D(2) dopamine receptor (Bos taurus) (P20288 whole entry): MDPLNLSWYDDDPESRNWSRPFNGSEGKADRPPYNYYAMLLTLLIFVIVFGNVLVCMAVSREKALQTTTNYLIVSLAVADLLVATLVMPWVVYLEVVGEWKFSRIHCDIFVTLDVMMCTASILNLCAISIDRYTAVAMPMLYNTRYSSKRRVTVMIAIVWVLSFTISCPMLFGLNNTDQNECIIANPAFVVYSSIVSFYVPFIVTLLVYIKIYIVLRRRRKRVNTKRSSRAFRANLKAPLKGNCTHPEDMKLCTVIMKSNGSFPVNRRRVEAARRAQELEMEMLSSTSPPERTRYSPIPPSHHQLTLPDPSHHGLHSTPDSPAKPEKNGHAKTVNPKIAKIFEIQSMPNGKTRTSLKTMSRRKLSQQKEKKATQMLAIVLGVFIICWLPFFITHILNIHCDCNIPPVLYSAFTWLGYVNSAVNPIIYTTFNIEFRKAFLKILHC
T1 sequence (P18901 whole entry): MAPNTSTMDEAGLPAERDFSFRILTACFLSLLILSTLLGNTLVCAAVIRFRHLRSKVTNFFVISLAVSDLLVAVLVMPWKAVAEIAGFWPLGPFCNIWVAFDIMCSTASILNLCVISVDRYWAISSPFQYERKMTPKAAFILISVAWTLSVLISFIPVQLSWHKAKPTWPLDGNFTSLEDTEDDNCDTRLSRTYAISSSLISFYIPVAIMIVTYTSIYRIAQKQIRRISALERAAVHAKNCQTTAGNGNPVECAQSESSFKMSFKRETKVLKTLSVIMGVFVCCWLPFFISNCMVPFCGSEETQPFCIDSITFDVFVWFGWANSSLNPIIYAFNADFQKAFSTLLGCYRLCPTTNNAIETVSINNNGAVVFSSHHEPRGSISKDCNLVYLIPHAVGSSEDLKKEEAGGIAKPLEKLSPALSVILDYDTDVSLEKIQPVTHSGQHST
Sequence of D(2) dopamine receptor (P20288 whole entry): as the sequence (P20288 whole entry) above

On to `Oc1ccc(-c2c(O)c(O)c(Cl)c3c2CCNCC3)cc1`, for which the inhibition in test [1] was under 20%. The molecule further registered a Ki on D(1A) dopamine receptor [2] of 1.63 µM.
`Oc1cc2c(c(-c3ccccc3)c1O)CCNCC2` showed an inhibition in test [1] of under 20%. At D(1A) dopamine receptor [2], this molecule had a Ki of 1.79 µM.
The molecule `Oc1ccc(-c2c(O)c(O)cc3c2CCNCC3)cc1` displayed an inhibition in test [1] of under 20%. In addition, on D(1A) dopamine receptor [2], the Ki was over 3 µM.
With `NCC1c2ccccc2-c2c1ccc(O)c2O` (stereo unspecified), in test [3], the inhibition is 20%. Also, on D(1A) dopamine receptor [2], the inhibition constant (Ki) is 0.38 µM.
Turning to `CCCN(CCC)CCc1ccc(O)c(O)c1-c1ccccc1`, the inhibition in test [3] is 29%. Also, affinity on D(1A) dopamine receptor [2] was put at a Ki of 1.94 µM.
With `NCCc1ccc(O)c(O)c1-c1ccc(O)cc1`, in test [1], the inhibition is under 20%. Besides, at D(1A) dopamine receptor [2], affinity was put at a Ki of 1.65 µM.
As to `NCCc1ccc(O)c(O)c1-c1ccccc1`, the inhibition in test [1] is under 20%. In addition, the Ki at D(1A) dopamine receptor [2] was found to be 1.5 µM.
On to `NCC1c2cc(O)ccc2-c2c1ccc(O)c2O` (stereo unspecified), for which the Ki at D(1A) dopamine receptor [2] was 0.043 µM; on D(2) dopamine receptor, 5.74 µM.
Regarding `CCCN(CCC)CCc1ccc(O)c(O)c1-c1ccc(O)cc1`, the results for the Ki on D(1A) dopamine receptor [2] and at D(2) dopamine receptor were 1.74 µM and 1.8 µM, respectively.
In test [3], `Oc1c(O)c(-c2ccccc2)c2c(c1Cl)CCNCC2` came in with an inhibition of 27%. The molecule further displayed a Ki on D(1A) dopamine receptor [2] of 0.7 µM.
Turning to `Oc1cc2c(cc1O)CCNCC2`, the affinity on D(1A) dopamine receptor [4], expressed as Ki, was 0.97 µM.

By inhibition is commonly meant the share of the control response that was lost under treatment. Read a low inhibition as little suppression. What is called Ki is a dissociation constant, usually derived from enzyme kinetics or from competition with a known ligand. A low value points to a stronger hold on the target.
